From PubChem BioAssay
Activity calls are given as the source filed them.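 How the source made its calls, unless noted: active means compounds giving at least 50% inhibition in the cell-based MKP-3 phosphatase rescue imaging test; inactive means the rest.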

Key:
[1] = inhibitors of TNFa-induced NFkB p65 translocation, primary screen, imaging, HUVEC, MLSMR starter and 10KST1 sets (AID 438;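 active means inhibition above 20% together with a positive visual image hit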;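 further: compound added about 3h40 before a 20 min TNFalpha stimulation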;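 on inhibition: signal is the nuclear over cytoplasmic p65 intensity ratio per well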); settings: HUVEC TNFa-induced p65 nuclear translocation; cell count: measured here: nuclei count (cytotoxicity indicator), at 2.08 µM; inhibition: at 2 µM, stronger effect = higher value, 0% TNFa-plus-vehicle, 100% no-TNFa wells
[2] = endothelial E-selectin expression blockers – imaging, HUVEC, immunofluorescence, MLSMR starter and 10KST1 sets, primary screen (AID 487;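 active means visually confirmed hit in the image check and inhibition above 20%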;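 on inhibition: signal is fraction of cell area covered by stained E-selectin grains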;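 on nuclei count: 100% = median nuclei count of all wells on the same plate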); settings: HUVEC TNFalpha-induced E-selectin immunofluorescence imaging, at 2 µM; inhibition: stronger effect = higher value; nuclei count: measured here: cell number, toxicity
[3] = Primary imaging screen for DUSP6 inhibitors that restore phospho-Erk in transfected HeLa cells, chemical complementation (AID 609); settings: HeLa MKP-3 transfected, phospho-Erk imaging KS statistic, at 10 µM, cells stimulated with TPA for 15 min;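 on inhibition: phospho-Erk level distribution per well compared with pooled transfected vehicle control wells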
[4] = target: Dual specificity protein phosphatase 6 (Homo sapiens) (UniProt Q16828); assay: as above; settings: HeLa MKP-3 transfected, phospho-Erk imaging KS statistic; at 10 µM; stronger effect = higher value; cells stimulated with TPA for 15 min
Chain of Dual specificity protein phosphatase 6 (Homo sapiens) (Q16828 whole entry, looked up): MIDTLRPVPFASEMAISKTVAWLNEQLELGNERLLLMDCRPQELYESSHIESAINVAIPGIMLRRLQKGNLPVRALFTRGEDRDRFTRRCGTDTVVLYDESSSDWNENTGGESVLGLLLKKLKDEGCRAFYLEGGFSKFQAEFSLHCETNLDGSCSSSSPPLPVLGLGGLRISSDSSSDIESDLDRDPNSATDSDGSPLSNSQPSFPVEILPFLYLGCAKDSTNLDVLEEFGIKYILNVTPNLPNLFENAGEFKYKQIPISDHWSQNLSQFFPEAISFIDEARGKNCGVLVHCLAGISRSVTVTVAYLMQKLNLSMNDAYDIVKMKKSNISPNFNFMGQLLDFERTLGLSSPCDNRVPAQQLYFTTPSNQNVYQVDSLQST

[5] = target: Voltage-gated potassium channel subunit beta-2 (Rattus norvegicus) (UniProt P62483); assay: inhibitors of rat Kvbeta2 reductase activity – biochemical, NADPH fluorescence, primary screen (AID 622;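 active means fluorescence slope higher than the sample average by over 3 SD, cut at about -0.22 in these data, passing the limit was not always enough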;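 further: slope of raw intensity against log time taken from 70 to 1610 s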); settings: recombinant KvBeta, 4-cyanobenzaldehyde reduction, at 10 µM, stronger effect = higher value
Chain of Voltage-gated potassium channel subunit beta-2 (Rattus norvegicus) (P62483 whole entry, looked up): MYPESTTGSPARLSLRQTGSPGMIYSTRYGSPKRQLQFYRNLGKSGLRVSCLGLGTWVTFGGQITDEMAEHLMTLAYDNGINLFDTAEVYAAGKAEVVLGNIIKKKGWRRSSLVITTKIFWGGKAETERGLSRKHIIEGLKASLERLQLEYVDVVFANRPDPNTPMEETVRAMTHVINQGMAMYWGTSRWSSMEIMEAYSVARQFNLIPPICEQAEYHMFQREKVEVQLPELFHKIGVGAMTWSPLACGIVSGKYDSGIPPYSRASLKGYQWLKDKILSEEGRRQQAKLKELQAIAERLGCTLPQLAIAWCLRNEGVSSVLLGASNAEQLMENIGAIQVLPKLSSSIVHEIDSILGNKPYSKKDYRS

[6] = target: Voltage-gated potassium channel subunit beta-2 (Rattus norvegicus) (UniProt P62483); assay: enhancers of rat Kvbeta2 NADPH turnover – biochemical, NADPH fluorescence, primary screen (AID 623;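 active means NADPH fluorescence slope more negative than the mean of all samples by about 3 SD, 99.7% confidence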;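 further: fluorescence intensity change per second fitted from 20 to 320 s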); settings: Recombinant KvBeta, NADPH fluorescence decrease slope, 10 min; at 10 µM; stronger effect = lower value
[7] = target: Muscarinic acetylcholine receptor M4 (Homo sapiens) (UniProt P08173); assay: M4-linked GIRK flux change, two-sided – cell-based, HEK293 M4/GIRK, thallium flux, BTC-AM, M4 allosteric agonist project, primary screen (AID 625;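 active means fluorescence slope after compound addition differing from the mean of all tested samples at 99.7% confidence, mostly higher but some lower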;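 further: thallium influx through GIRK channels coupled to M4 in HEK293 cells with BTC-AM dye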); settings: at 10 µM, actives lie on both sides
Chain of Muscarinic acetylcholine receptor M4 (Homo sapiens) (P08173 whole entry, looked up): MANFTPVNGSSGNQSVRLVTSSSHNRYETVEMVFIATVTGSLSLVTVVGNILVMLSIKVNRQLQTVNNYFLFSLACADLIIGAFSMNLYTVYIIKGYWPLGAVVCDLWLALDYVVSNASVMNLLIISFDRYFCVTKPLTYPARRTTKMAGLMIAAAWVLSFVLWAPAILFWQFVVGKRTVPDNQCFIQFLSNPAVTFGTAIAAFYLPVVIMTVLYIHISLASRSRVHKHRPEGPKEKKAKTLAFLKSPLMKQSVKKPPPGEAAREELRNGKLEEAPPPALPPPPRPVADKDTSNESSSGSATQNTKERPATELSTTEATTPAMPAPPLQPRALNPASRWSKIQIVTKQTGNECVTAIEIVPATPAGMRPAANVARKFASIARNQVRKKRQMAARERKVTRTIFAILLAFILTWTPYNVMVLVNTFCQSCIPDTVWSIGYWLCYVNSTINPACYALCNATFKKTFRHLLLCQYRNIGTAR
How it was run: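 Material: HEK293 cells with M4 receptor and GIRK channels; Times: cells overnight at 37 °C, BTC-AM loading 1 h, reads 2 min total; Technique: kinetic BTC-AM fluorescence sampled at 1 Hz, 10 s pre-addition baseline; Read-out basis: slope over 15–24 s of trace normalized to starting intensity; Controls: carbachol positive, DMSO negative.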

[8] = inhibitors of larval lipid processing in zebrafish, primary screen, whole organism, PED6 fluorescence, gall bladder and intestine (AID 686;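 active means a full or partial loss of lipid-probe fluorescence in the fish gall bladder, intestine or both, judged by eye; inactive means no fluorescence loss, or compound toxic to the fish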;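 further: larvae 5 to 7 days old with five fish per well; signal comes from phospholipase A2 cleavage of quenched PED6 carried via bile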); settings: Zebrafish larvae PED6 lipid processing, fluorescence scoring; screened at 20 µM (by protocol)
How it was run: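 Incubation: overnight exposure of larvae to compound plus PED6 / Test system: live zebrafish larvae aged 5-7 days, whole organism / Amount: 5 larvae per well / Read-out basis: visual per-well fluorescence inhibition score / Signal: visual fluorescence microscopy scoring of gall bladder, gut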

[9] = loss of swimming-algae plug formation – whole organism, Chlamydomonas reinhardtii, WT vs cilia-less mutant, absorbance, 96-well, primary screen (AID 463189;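 active means inhibition at or above 50% relative to wild type and mutant plate controls; inactive means inhibition below 50%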;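 further: 0% = wild type cc124 cells in DMSO and 100% = ciliumless bld1 mutant cells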); settings: Chlamydomonas reinhardtii gravitaxis, OD600 absorbance, 2 days; at 10 µM; stronger effect = higher value
[10] = measured here: cell density z-score
[11] = measured here: nuclear c-Myc green intensity z-score
[12] = measured here: nuclear pErk red intensity z-score, stronger effect = higher value

COc1ccc2nc(/N=C(\N)NC(=O)C(C)(C)C)nc(C)c2c1
cell count [1]: 503
inhibition [1]: -6.3% (inactive)
inhibition [2]: -18.6% (inactive)
nuclei count [2]: 184%
z-score [3, 10]: 0.367
z-score [3, 11]: -0.163
z-score [3, 12]: -0.285
inhibition [4]: 9.91% (inactive)
fluorescence slope [5]: -0.361 (inactive)
NADPH fluorescence slope [6]: -3e-05 (inactive)
fluorescence slope [7]: 0.00616 (inactive)
outcome [8]: inactive; toxic
inhibition [9]: 2.17% (inactive)

CCCCC(=O)NC(Nc1ccc(C)cn1)(C(=O)OCC)C(F)(F)F (centres undefined)
cell count [1]: 651
inhibition [1]: -16.3% (inactive)
inhibition [2]: -59% (inactive)
nuclei count [2]: 156%
z-score [3, 10]: 0.317
z-score [3, 11]: -1.54
z-score [3, 12]: 1.99
inhibition [4]: 1.63% (inactive)
fluorescence slope [5]: -0.481 (inactive)
NADPH fluorescence slope [6]: -4.4e-05 (inactive)
fluorescence slope [7]: 0.00419 (inactive)
outcome [8]: inactive
inhibition [9]: -0.324% (inactive)

Cc1ccc(-n2ncc3c(NCc4cccnc4)ncnc32)c(C)c1
cell count [1]: 623
inhibition [1]: -10.1% (inactive)
inhibition [2]: 33.3% (inactive)
nuclei count [2]: 103%
z-score [3, 10]: -0.852
z-score [3, 11]: 0.459
z-score [3, 12]: 0.734
inhibition [4]: 1.42% (inactive)
fluorescence slope [5]: -0.325 (inactive)
NADPH fluorescence slope [6]: -4.3e-05 (inactive)
fluorescence slope [7]: 0.00518 (inactive)
outcome [8]: inactive
inhibition [9]: -12.1% (inactive)

O=C(O)C1CC(=O)n2c(nc3ccccc32)S1 (centres undefined)
cell count [1]: 608
inhibition [1]: -4.4% (inactive)
inhibition [2]: -24.7% (inactive)
nuclei count [2]: 119%
z-score [3, 10]: 0.706
z-score [3, 11]: -1.47
z-score [3, 12]: -0.562
inhibition [4]: 3.49% (inactive)
fluorescence slope [5]: -0.47 (inactive)
NADPH fluorescence slope [6]: -6e-05 (inactive)
fluorescence slope [7]: 0.00435 (inactive)
outcome [8]: inactive
inhibition [9]: 8.06% (inactive)

N#Cc1c2c(c(-c3ccco3)[nH]c1=O)CCCC2
cell count [1]: 576
inhibition [1]: -5% (inactive)
inhibition [2]: -60.2% (inactive)
nuclei count [2]: 152%
z-score [3, 10]: -0.652
z-score [3, 11]: 0.857
z-score [3, 12]: 0.409
inhibition [4]: -5.81% (inactive)
fluorescence slope [5]: -0.435 (inactive)
NADPH fluorescence slope [6]: -0.000117 (inactive)
fluorescence slope [7]: 0.00432 (inactive)
outcome [8]: inactive
inhibition [9]: 17% (inactive)

CCOc1ccc(NC(=O)c2nn(C)cc2Br)cc1
cell count [1]: 647
inhibition [1]: 2.4% (inactive)
inhibition [2]: -41% (inactive)
nuclei count [2]: 157%
z-score [3, 10]: 0.327
z-score [3, 11]: 0.393
z-score [3, 12]: -0.814
inhibition [4]: -4.27% (inactive)
fluorescence slope [5]: -0.489 (inactive)
NADPH fluorescence slope [6]: -6.1e-05 (inactive)
fluorescence slope [7]: 0.00579 (inactive)
outcome [8]: inactive
inhibition [9]: 4.55% (inactive)

CCOC(=O)C1=C(N)N2C(=O)CSC2=C(C(=O)OC)C1
cell count [1]: 523
inhibition [1]: 1.5% (inactive)
inhibition [2]: -111% (inactive)
nuclei count [2]: 138%
z-score [3, 10]: 0.366
z-score [3, 11]: 1.6
z-score [3, 12]: -1.91
inhibition [4]: 5.42% (inactive)
fluorescence slope [5]: -0.476 (inactive)
NADPH fluorescence slope [6]: -0.000109 (inactive)
fluorescence slope [7]: 0.00418 (inactive)
outcome [8]: inactive
inhibition [9]: -0.259% (inactive)

COCc1n[nH]c(=S)n1-c1cccc2ccccc12
cell count [1]: 533
inhibition [1]: -1.3% (inactive)
inhibition [2]: -25.8% (inactive)
nuclei count [2]: 173%
z-score [3, 10]: 0.455
z-score [3, 11]: 0.388
z-score [3, 12]: 0.964
inhibition [4]: 5.95% (inactive)
fluorescence slope [5]: -0.415 (inactive)
NADPH fluorescence slope [6]: -4.6e-05 (inactive)
fluorescence slope [7]: 0.00527 (inactive)
outcome [8]: inactive
inhibition [9]: 4.29% (inactive)

CC12CN3CC(C)(CN(C1)C3c1ccc(Br)cc1O)C2 (centres undefined)
cell count [1]: 576
inhibition [1]: -3% (inactive)
inhibition [2]: -162% (inactive)
nuclei count [2]: 138%
z-score [3, 10]: 0.885
z-score [3, 11]: -1.75
z-score [3, 12]: -1.65
inhibition [4]: 5.42% (inactive)
fluorescence slope [5]: -0.472 (inactive)
NADPH fluorescence slope [6]: -8.8e-05 (inactive)
fluorescence slope [7]: 0.00399 (inactive)
outcome [8]: inactive
inhibition [9]: 4.37% (inactive)

Cc1ccc(NC(=O)CSc2nnc(-c3ccco3)c(-c3ccco3)n2)cc1
cell count [1]: 389
inhibition [1]: -7.7% (inactive)
inhibition [2]: -155% (inactive)
nuclei count [2]: 183%
z-score [3, 10]: -0.429
z-score [3, 11]: -0.71
z-score [3, 12]: 1.45
inhibition [4]: -0.608% (inactive)
fluorescence slope [5]: -0.453 (inactive)
NADPH fluorescence slope [6]: -0.000112 (inactive)
fluorescence slope [7]: 0.00329 (inactive)
outcome [8]: inactive
inhibition [9]: 11.9% (inactive)

CCC(CC)n1[nH]c(=O)cc1N
cell count [1]: 392
inhibition [1]: -15.4% (inactive)
inhibition [2]: -166% (inactive)
nuclei count [2]: 144%
z-score [3, 10]: 2
z-score [3, 11]: -1.52
z-score [3, 12]: -0.418
inhibition [4]: 7.73% (inactive)
fluorescence slope [5]: -0.46 (inactive)
NADPH fluorescence slope [6]: -9.4e-05 (inactive)
fluorescence slope [7]: 0.0051 (inactive)
outcome [8]: inactive
inhibition [9]: 7.67% (inactive)

COc1cccc(C(=O)Nc2ccc(-c3nnc(-c4ccco4)o3)cc2)c1
cell count [1]: 684
inhibition [1]: 6.3% (inactive)
inhibition [2]: 25.7% (inactive)
nuclei count [2]: 158%
z-score [3, 10]: -0.186
z-score [3, 11]: 0.958
z-score [3, 12]: -0.649
inhibition [4]: 1.63% (inactive)
fluorescence slope [5]: -0.476 (inactive)
NADPH fluorescence slope [6]: -4.6e-05 (inactive)
fluorescence slope [7]: 0.00624 (inactive)
outcome [8]: inactive
inhibition [9]: -6.98% (inactive)

CCOC(=O)c1c(NC(=O)CN2CCOCC2)sc2c1CC(C)(C)OC2
cell count [1]: 525
inhibition [1]: -12.5% (inactive)
inhibition [2]: -92.8% (inactive)
nuclei count [2]: 146%
z-score [3, 10]: 0.295
z-score [3, 11]: -0.682
z-score [3, 12]: -0.184
inhibition [4]: 3.49% (inactive)
fluorescence slope [5]: -0.465 (inactive)
NADPH fluorescence slope [6]: -4.6e-05 (inactive)
fluorescence slope [7]: 0.00443 (inactive)
outcome [8]: inactive
inhibition [9]: -12.3% (inactive)
